Test results reported in ChEMBL document CHEMBL5236619, “Design and Optimization of 1H-1,2,3-Triazole-4-carboxamides as Novel, Potent, and Selective Inverse Agonists and Antagonists of PXR” (J Med Chem, 2022).
Calls of active or inactive are those of the source. The rule behind the calls is not given here.

What was measured:
[1] = molecular target: T1, Nuclear receptor subfamily 1 group I member 2 (Mus musculus, UniProt O54915); test: Effect on mouse PXR activity by luciferase reporter assay
T1 sequence (O54915 whole entry): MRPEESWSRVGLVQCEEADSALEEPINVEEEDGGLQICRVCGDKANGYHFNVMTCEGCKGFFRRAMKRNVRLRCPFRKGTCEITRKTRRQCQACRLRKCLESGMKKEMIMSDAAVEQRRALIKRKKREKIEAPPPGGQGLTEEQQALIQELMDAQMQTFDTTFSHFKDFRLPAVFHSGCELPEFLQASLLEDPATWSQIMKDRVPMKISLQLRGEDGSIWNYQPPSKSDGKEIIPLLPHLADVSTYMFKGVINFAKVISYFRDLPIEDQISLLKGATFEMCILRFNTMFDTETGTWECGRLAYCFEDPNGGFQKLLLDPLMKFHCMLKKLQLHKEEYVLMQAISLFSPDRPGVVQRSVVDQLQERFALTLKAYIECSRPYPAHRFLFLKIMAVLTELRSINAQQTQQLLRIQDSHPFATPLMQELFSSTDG
How it was run: (§1)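 Run in agonistic mode (compound alone) or antagonistic mode (compound plus an agonist). Each concentration tested in quadruplicate, at least three times. % activation or % inhibition plotted against concentration, with EC50 or IC50 derived from a sigmoidal dose–response fit.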

[2] = molecular target: T2, Oxysterols receptor LXR-alpha (Homo sapiens) (UniProt Q13133); test: Effect on LXRalpha activity in GeneBLAzer LXRalpha-UAS-bla HEK 293T cells by fluorescence based analysis; format: cell-based; how it was run: as §1
T2 sequence (whole entry): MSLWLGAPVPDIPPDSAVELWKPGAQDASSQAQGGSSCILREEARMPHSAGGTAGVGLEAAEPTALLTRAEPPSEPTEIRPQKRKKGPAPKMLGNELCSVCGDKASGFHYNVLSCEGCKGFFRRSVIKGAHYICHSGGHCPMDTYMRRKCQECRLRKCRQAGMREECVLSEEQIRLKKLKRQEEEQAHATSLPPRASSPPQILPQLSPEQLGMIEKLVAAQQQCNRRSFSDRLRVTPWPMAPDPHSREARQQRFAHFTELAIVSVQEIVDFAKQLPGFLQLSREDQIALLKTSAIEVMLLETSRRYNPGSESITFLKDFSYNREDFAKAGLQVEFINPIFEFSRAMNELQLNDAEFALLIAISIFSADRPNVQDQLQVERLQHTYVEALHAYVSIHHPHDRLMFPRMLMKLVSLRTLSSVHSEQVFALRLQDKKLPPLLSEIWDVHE

[3] = molecular target: T3, PXR (NR1I2) ligand binding domain (Homo sapiens, UniProt O75469); test: Inhibition of BODIPY FL vindoline binding to recombinant human GST-tagged PXR LBD (111 to 434 residues) expressed in baculovirus infected insect cells at 10 uM incubated for 1 mins under shaking condition followed by 60 mins under dark condition by TR-FRET assay relative to control; conditions: probe BODIPY FL vindoline, time 61 min
T3 sequence (O75469 whole entry): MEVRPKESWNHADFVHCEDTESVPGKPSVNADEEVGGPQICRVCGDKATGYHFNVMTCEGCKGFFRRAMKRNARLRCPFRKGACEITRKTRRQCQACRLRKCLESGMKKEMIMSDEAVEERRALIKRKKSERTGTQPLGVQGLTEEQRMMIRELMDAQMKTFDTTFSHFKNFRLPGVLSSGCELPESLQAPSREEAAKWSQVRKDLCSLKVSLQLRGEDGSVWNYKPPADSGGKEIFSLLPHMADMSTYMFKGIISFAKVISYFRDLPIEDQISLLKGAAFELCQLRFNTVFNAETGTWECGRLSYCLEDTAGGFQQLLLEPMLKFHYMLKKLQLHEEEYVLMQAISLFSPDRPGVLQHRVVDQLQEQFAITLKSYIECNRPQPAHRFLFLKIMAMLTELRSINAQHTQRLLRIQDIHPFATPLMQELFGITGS

[4] = molecular target: T4, Nuclear receptor subfamily 1 group I member 2 (Homo sapiens, UniProt O75469); test: Agonist activity at human PXR in human HepG2 cells co-expressing luciferase gene under control of CYP3A4 promoter assessed as transcriptional activation at 30 uM incubated for 24 hrs by luminescence based analysis; format: cell-based; conditions: hepg2, 24 h
T4 sequence (O75469 whole entry): T3 sequence (O75469 whole entry)

HepG2 [5] = test: Effect on CAR activity in human HepG2 cells co-expressing luciferase gene under control of CYP3A4 promoter by luciferase reporter assay; format: cell-based
HepaRG = test: Cytotoxicity against human HepaRG cells assessed as reduction in cell viability measured after 24 to 72 hrs by celltiter-glo luminescent cell viability assay; format: toxicity, cell-based; conditions: time 24-72 hrs
How it was run: (§2)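 Cells seeded at 2,500 per well for 1-day or 5,000 per well for 3-day exposure. Viability read by CellTiter-Glo luminescence. Staurosporine (56 μM) set as 100% cytotoxicity. Each concentration run in quadruplicate, at least three times. % cytotoxicity plotted and fitted to a sigmoidal dose–response curve. Means and SDs from three independent experiments.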

[6] = molecular target: T5, Vitamin D3 receptor (Homo sapiens) (UniProt P11473); test: Effect on VDR activity in GeneBLAzer VDR-UAS-bla HEK 293T cells by fluorescence based analysis; format: cell-based; how it was run: as §1
T5 sequence (whole entry): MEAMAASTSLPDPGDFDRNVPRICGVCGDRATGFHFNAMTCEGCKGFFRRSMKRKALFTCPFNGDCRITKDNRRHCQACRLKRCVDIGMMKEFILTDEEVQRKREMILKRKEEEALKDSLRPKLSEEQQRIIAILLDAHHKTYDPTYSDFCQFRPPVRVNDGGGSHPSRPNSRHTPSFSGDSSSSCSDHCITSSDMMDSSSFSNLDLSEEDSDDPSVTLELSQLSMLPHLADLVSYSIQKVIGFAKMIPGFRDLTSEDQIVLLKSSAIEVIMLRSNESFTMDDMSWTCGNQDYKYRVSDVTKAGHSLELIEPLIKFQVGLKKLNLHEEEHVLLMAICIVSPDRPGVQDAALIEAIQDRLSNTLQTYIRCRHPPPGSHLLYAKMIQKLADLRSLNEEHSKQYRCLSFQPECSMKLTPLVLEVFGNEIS

[7] = Cytotoxicity against […] Hepa1-6 cells assessed as reduction in cell viability measured after 24 to 72 hrs by celltiter-glo luminescent cell viability assay; format: toxicity, cell-based; conditions: time 24-72 hrs; how it was run: as §2
[8] = molecular target: T6, Bile acid receptor (Homo sapiens) (UniProt Q96RI1); test: Effect on FXR activity in GeneBLAzer FXR-UAS-bla HEK 293T cells by fluorescence based analysis; format: cell-based; how it was run: as §1
T6 sequence (whole entry): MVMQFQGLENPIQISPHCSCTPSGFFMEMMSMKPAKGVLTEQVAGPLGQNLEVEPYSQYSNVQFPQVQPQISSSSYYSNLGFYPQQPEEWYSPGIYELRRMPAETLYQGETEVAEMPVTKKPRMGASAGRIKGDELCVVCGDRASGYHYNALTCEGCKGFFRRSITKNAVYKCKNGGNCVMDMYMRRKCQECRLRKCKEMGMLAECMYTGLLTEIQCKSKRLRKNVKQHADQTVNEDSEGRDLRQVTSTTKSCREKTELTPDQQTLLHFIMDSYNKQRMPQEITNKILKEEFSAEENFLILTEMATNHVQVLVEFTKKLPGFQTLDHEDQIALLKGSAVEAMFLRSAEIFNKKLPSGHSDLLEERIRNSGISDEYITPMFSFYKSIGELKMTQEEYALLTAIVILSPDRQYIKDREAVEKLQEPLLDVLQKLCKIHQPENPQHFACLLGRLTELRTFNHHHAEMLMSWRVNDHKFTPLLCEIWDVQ

HEK-293T = test: Cytotoxicity against HEK293T cells assessed as reduction in cell viability measured after 24 to 72 hrs by celltiter-glo luminescent cell viability assay; format: toxicity, cell-based; conditions: human, time 24-72 hrs; how it was run: as §2
HepG2 [9] = test: Cytotoxicity against human HepG2 cells assessed as reduction in cell viability measured after 24 to 72 hrs by celltiter-glo luminescent cell viability assay; format: toxicity, cell-based; conditions: time 24-72 hrs; how it was run: as §2
PXR (NR1I2) = molecular target: T7, PXR (NR1I2) (Homo sapiens, UniProt O75469); test: Inverse agonist activity at human PXR in human HepG2 cells co-expressing luciferase gene under control of CYP3A4 promoter assessed as inhibition in receptor basal activity at 10 uM incubated for 24 hrs by luminescence based analysis relative to control; format: cell-based
T7 sequence (O75469 whole entry): T3 sequence (O75469 whole entry)

[10] = molecular target: T4, Nuclear receptor subfamily 1 group I member 2; test: Inhibition of BODIPY FL vindoline binding to recombinant human GST-tagged PXR LBD (111 to 434 residues) expressed in baculovirus infected insect cells incubated for 1 mins under shaking condition followed by 60 mins under dark condition by TR-FRET assay
[11] = molecular target: T4, Nuclear receptor subfamily 1 group I member 2; test: Inverse agonist activity at human PXR in human HepG2 cells co-expressing luciferase gene under control of CYP3A4 promoter assessed as inhibition in receptor basal activity at 30 uM incubated for 24 hrs by luminescence based analysis; conditions: hepg2, 24 h
[12] = molecular target: T4, Nuclear receptor subfamily 1 group I member 2; test: Inverse agonist activity at human PXR in human HepG2 cells co-expressing luciferase gene under control of CYP3A4 promoter assessed as inhibition of receptor basal activity incubated for 24 hrs by luminescence based analysis; format: cell-based

Structure (SMILES) | Activity [1] | Activity [2] | inhibition at 1.017 h, 10 µM [3] [%] | Activity [4] | Activity (HepG2 [5]) | Activity (HepaRG) | Activity [6] | Activity [7] | Activity [8] | Activity (HEK-293T) | Activity (HepG2 [9]) | inhibition at 24 h, 10 µM (PXR (NR1I2)) [%] | IC50 [10] [nM] | INH [11] | IC50 [12] [nM]
CCC[C@H](C)Oc1ccc(C(C)(C)C)cc1NC(=O)c1nnn(-c2cc(OC)ccc2OC)c1C | Not Active | inactive | 87 | Not Active | inactive | Non-Toxic | inactive | Non-Toxic | inactive | Non-Toxic | Non-Toxic | 125 | – | – | –
CCC[C@H](C)Oc1ccc(C(C)(C)C)cc1NC(=O)c1nnn(-c2cc(C)ccc2OC)c1C | Not Active | inactive | 90 | Not Active | inactive | Non-Toxic | inactive | Non-Toxic | inactive | Non-Toxic | Non-Toxic | – | 4 | Not Active | –
COc1ccc(OC)c(-n2nnc(C(=O)Nc3cc(C(C)(C)C)ccc3OCCN3CCOCC3)c2C)c1 | – | – | 68 | Not Active | – | – | – | – | – | – | – | 81 | – | – | 1400
COc1ccc(OC)c(-n2nnc(C(=O)Nc3cc(C(C)(C)C)ccc3OCCN(C)C)c2C)c1 | – | – | 87 | Not Active | – | – | – | – | – | – | – | – | – | – | 1800
